Laboratory results reported in ChEMBL document CHEMBL1132470, “Structure-activity relationships of novel 2-substituted quinazoline antibacterial agents” (1999).
Values after ≈ are worked out from the molar mass of the structure shown.

How the values were obtained:
Type in all cases: functional
Streptococcus pyogenes [1] = assay: Antibacterial activity against Streptococcus pyogenes (#14289)
Outline: (§1)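 Run as a duplicate broth microdilution in Todd-Hewitt broth. An overnight culture was added to compound in 4% DMSO in water, giving about 10⁵-10⁶ CFU/well, and incubated at 37 °C. Growth was read as A595 at 24 h. MIC is given as a concentration range: complete inhibition at the upper concentration, viable cells at the lower. Ampicillin and tetracycline served as controls.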

Escherichia coli [2] = assay: Antibacterial activity against Escherichia coli
Streptococcus pyogenes [3] = assay: Antibacterial activity against Streptococcus pyogenes; outline: as §1
Streptococcus pyogenes [4] = assay: Antibacterial activity against Streptococcus pyogenes (#49399)
Staphylococcus aureus = assay: Antibacterial activity against Staphylococcus aureus (#13709)
Outline: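 Trypticase soy broth culture was grown at 37 °C. The overnight suspension was mixed with compound in 4% DMSO in water, giving a final inoculum of about 10⁵-10⁶ CFU/well, in duplicate. Growth was read as A595 after 24 h. MIC is a concentration range, full inhibition at the higher and viability at the lower. Ampicillin and tetracycline were included as controls.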

Klebsiella pneumoniae = assay: Antibacterial activity against Klebsiella pneumoniae (#13883)
Outline: (§2)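 Bacteria were grown in nutrient broth at 37 °C. An overnight culture was added to compound in 4% DMSO/water, giving about 10⁵-10⁶ CFU/well, in duplicate. Absorbance at 595 nm was read after 24 h. MIC is reported as a range between the lowest concentration with complete growth inhibition and the next lower concentration with viable cells. Ampicillin and tetracycline were positive controls.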

Escherichia coli [5] = assay: Antibacterial activity against Escherichia coli (#25922); outline: as §2
Enterococcus faecalis = assay: Antibacterial activity against Enterococcus faecalis (#29212); outline: as §1

Row | Structure (SMILES) | MIC (Escherichia coli [2]) [µM] | MIC (Streptococcus pyogenes [3]) [µM] | further results
1 | COC(=O)c1nc(Cl)c(NC2CCN(C(=O)OC(C)(C)C)CC2)nc1N | > 25 |  | MIC (Streptococcus pyogenes [1]): > 25 µM
2 | COc1cc2nc(N3CCC(Nc4ccc(C(=O)OC(C)(C)C)cc4)CC3)nc(OC)c2cc1OC | < 100 | < 100 | 
3 | COc1cc2nc(N3CCC(Nc4ccc(C(=O)OC(C)(C)C)cc4)CC3)nc(Nc3ccc(C)cc3)c2cc1OC | 10 (≈ 5.7 µg/mL) | 2.5 (≈ 1.42 µg/mL) | 
4 | COc1cc2cnc(N3CCC(Nc4ccc(C(=O)OC(C)(C)C)cc4)CC3)nc2cc1OC | > 20 | > 20 | 
5 | COC(=O)c1nc(Cl)c(NNc2nc(N)c3cc(OC)c(OC)cc3n2)nc1N | > 50 |  | MIC (Streptococcus pyogenes [1]): > 50 µM
6 | COc1ccc2[nH]c(N3CCC(Nc4ccc(C(=O)O)cc4)CC3)nc2c1 | > 25 | > 25 | 
7 | COC(=O)c1nc(Cl)c(NC2CCNCC2)nc1N | > 25 |  | MIC (Streptococcus pyogenes [1]): > 25 µM
8 | CC(C)(C)OC(=O)c1ccc(NC2CCN(c3ccc4ccccc4c3)CC2)cc1 | > 25 | > 25 | 
9 | COC(=O)c1ncc(NC2CCN(c3nc(N)c4cc(OC)c(OC)cc4n3)CC2)nc1N | > 50 |  | MIC (Streptococcus pyogenes [1]): > 50 µM
10 | COC(=O)c1ccc(NC2CCN(Cc3ccccc3)CC2)cc1 | > 25 | > 25 | 
11 | O=C(O)c1ccc(NC2CCN(S(=O)(=O)c3ccc4ccccc4c3)CC2)cc1 | > 25 | > 25 | 
12 | COC(=O)c1ccc(NC2CCN(c3nc(N)c4cc(OC)c(OC)cc4n3)CC2)nc1 | > 50 | 25 (≈ 11 µg/mL) | 
13 | COc1cc2nc(N3CCC(Nc4ccc(C(=O)O)cc4)CC3)nc(OC)c2cc1OC | > 20 | > 20 | 
14 | COC(=O)c1nc(Cl)c(NC2CCN(c3nc(N)c4cc(OC)c(OC)cc4n3)CC2)nc1N | > 25 |  | MIC (Streptococcus pyogenes [1]): 12 µM (≈ 5.87 µg/mL)
15 | COC(=O)c1nc(Cl)c(NC2CCN(Cc3ccccc3)CC2)nc1N | > 50 |  | MIC (Streptococcus pyogenes [1]): > 50 µM
16 | O=C(O)c1ccc(NC2CCN(C(=O)c3ccc4ccccc4c3)CC2)cc1 | > 25 | > 25 | 
17 | CC(C)(C)OC(=O)c1ccc(NC2CCN(C(=O)c3ccc4ccccc4c3)CC2)cc1 | > 25 | > 25 | 
18 | CC(C)(C)OC(=O)c1ccc(NC2CCN(S(=O)(=O)c3ccc4ccccc4c3)CC2)cc1 | > 25 | > 25 | 
19 | COc1cc2nc(N3CCC(Nc4ccc(C(=O)OC(C)(C)C)cc4[N+](=O)[O-])CC3)nc(N)c2cc1OC | 25 (≈ 13.1 µg/mL) |  | MIC (Streptococcus pyogenes [1]): 50 µM (≈ 26.2 µg/mL)
20 | COc1ccc2[nH]c(N3CCC(Nc4ccc(C(=O)OC(C)(C)C)cc4)CC3)nc2c1 | > 100 | > 100 | 

Row | Structure (SMILES) | MIC (Escherichia coli [2]) [µM] | MIC (Streptococcus pyogenes [3]) [µM] | further results
21 | CC(C)(C)OC(=O)c1ccc(NC2CCNCC2)cc1 | > 25 | > 25 | 
22 | COc1cc2cnc(N3CCC(Nc4ccc(C(=O)O)cc4)CC3)nc2cc1OC | > 20 | > 20 | 
23 | COC(=O)c1ccc(NC2CCN(c3nc(N)c4cc(OC)c(OC)cc4n3)CC2)cc1 | 5 (≈ 2.19 µg/mL) | 5 (≈ 2.19 µg/mL) | MIC (Streptococcus pyogenes [4]): 5 µM (≈ 2.19 µg/mL); MIC (Staphylococcus aureus): > 100 µM; MIC (Klebsiella pneumoniae): > 100 µM; MIC (Escherichia coli [5]): > 100 µM; MIC (Enterococcus faecalis): 20 µM (≈ 8.75 µg/mL)
24 | CC(C)(C)OC(=O)c1ccc(NC2CCN(c3ncccn3)CC2)cc1 | > 25 | > 25 | 
25 | COc1cc2nc(N3CCC(Nc4ccc(C(=O)O)cc4[N+](=O)[O-])CC3)nc(N)c2cc1OC | > 20 |  | MIC (Streptococcus pyogenes [1]): > 20 µM
26 | COc1cc2nc(N3CCC(Nc4ccc(C(=O)O)cn4)CC3)nc(N)c2cc1OC | > 50 | > 50 | 
27 | O=C(O)c1ccc(NC2CCN(Cc3ccccc3)CC2)cc1 | > 25 | > 25 | 
28 | COc1cc2nc(N3CCC(Nc4ccc(C(=O)O)cc4)CC3)nc(N)c2cc1OC | 0.4 (≈ 0.169 µg/mL) | > 25 | MIC (Streptococcus pyogenes [4]): > 25 µM; MIC (Staphylococcus aureus): 6 µM (≈ 2.54 µg/mL); MIC (Klebsiella pneumoniae): 6 µM (≈ 2.54 µg/mL); MIC (Escherichia coli [5]): 60 µM (≈ 25.4 µg/mL); MIC (Enterococcus faecalis): > 100 µM
29 | COc1cc2nc(N3CCC(Nc4ccc(C(=O)O)cc4)CC3)nc(Nc3ccc(C)cc3)c2cc1OC | > 20 | > 20 | 
30 | COc1cc2nc(N3CCC(Nc4ccc(C(=O)O)cc4)CC3)nc(O)c2cc1OC | > 20 | > 20 | 
31 | O=C(O)c1ccc(NC2CCN(c3ncccn3)CC2)cc1 | > 25 | > 25 | 
32 | CC(C)(C)OC(=O)c1ccc(NC2CCN(Cc3ccccc3)CC2)cc1 | > 25 | > 25 | 
33 | COc1cc2nc(N3CCC(Nc4ccc(C(=O)OC(C)(C)C)cc4)CC3)nc(N)c2cc1OC | 6 (≈ 2.88 µg/mL) | 3 (≈ 1.44 µg/mL) | MIC (Streptococcus pyogenes [4]): 6 µM (≈ 2.88 µg/mL); MIC (Staphylococcus aureus): > 100 µM; MIC (Klebsiella pneumoniae): > 100 µM; MIC (Escherichia coli [5]): > 100 µM; MIC (Enterococcus faecalis): 6 µM (≈ 2.88 µg/mL)
34 | COc1cc2nc(N3CCC(Nc4ccc(C(=O)OC(C)(C)C)cc4)CC3)nc(O)c2cc1OC | > 100 | > 100 | 
35 | O=C(O)c1ccc(NC2CCN(c3ccc4ccccc4c3)CC2)cc1 | > 25 | > 25 | 
36 | CC(C)(C)OC(=O)c1ccc(NC2CCN(c3nc(N)c4ccccc4n3)CC2)cc1 | < 100 | < 100 | 
37 | COc1cc2nc(N3CCC(Nc4cnc(C(=O)O)c(N)n4)CC3)nc(N)c2cc1OC | > 25 | > 25 | 
38 | Nc1nc(N2CCC(Nc3ccc(C(=O)O)cc3)CC2)nc2ccccc12 | > 100 | > 100 | 
39 | COc1cc2nc(N3CCC(Nc4nc(N)c(C(=O)O)nc4Cl)CC3)nc(N)c2cc1OC | > 100 |  | MIC (Streptococcus pyogenes [1]): > 100 µM
